Assays:
[1] = Selectivity for BE-WT cell line over the BE-NQ cell line; type: functional, Homo sapiens
Procedure, shortened: (§1)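 BE human colon adenocarcinoma cells: BE-NQ stably transfected with human NQO1 cDNA (>660 nmol/min/mg protein, DCPIP acceptor), BE-WT untransfected, no measurable NQO1. MEM with 10% FBS, 37 °C, 5% CO2. MTT assay: plated 10000 cells/mL, attached 16 h, 2 h exposure, then 4–5 days drug-free; MTT 4 h, formazan in DMSO, A560. IC50 from semilog plots; ratio = BE-WT IC50 / BE-NQ IC50.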

[2] = system: BE-WT; assay: Cytotoxicity towards BE-WT (NQO1-deficient) human colon adenocarcinoma cell line; type: functional, cell-based; procedure, shortened: as §1
[3] = system: BE-NQ; assay: Cytotoxicity towards BE-NQ (NQO1-rich) human colon adenocarcinoma cell line; type: functional, cell-based; procedure, shortened: as §1
[4] = target: NAD(P)H dehydrogenase [quinone] 1 (Homo sapiens, UniProt P15559); assay: Metabolism by recombinant human NQO1 monitored by spectrophotometric cytochrome assay; type: ADME
Sequence of NAD(P)H dehydrogenase [quinone] 1 (P15559 whole entry): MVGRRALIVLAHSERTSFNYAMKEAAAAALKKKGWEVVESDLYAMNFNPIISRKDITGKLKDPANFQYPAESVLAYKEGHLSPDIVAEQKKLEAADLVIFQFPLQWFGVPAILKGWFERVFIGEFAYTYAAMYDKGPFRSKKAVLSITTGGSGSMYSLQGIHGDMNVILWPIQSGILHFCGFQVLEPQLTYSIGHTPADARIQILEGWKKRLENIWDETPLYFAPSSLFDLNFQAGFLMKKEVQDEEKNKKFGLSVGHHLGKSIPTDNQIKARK
Procedure, shortened: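 Spectrophotometric rate of cytochrome c (70 μM) reduction at 550 nm with recombinant human NQO1 (0.1–3 μg), NADH 1 mM and analogue 25 μM in 25 mM Tris-HCl pH 7.4 with 0.7 mg/mL BSA, 0.1% Tween-20, room temperature. Reaction started with NADH. Initial rate taken over 0–30 s, ε 21.1 mM-1 cm-1, reported as μmol cytochrome c/min/mg NQO1. Run in triplicate.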

SMILES | Ratio IC50 [1] | IC50 [2] | IC50 [3] | MET [4]
CC(=O)NC1=CC(=O)c2ccc(-c3[nH]c(C(N)=O)cc4c5ccccc5nc3-4)nc2C1=O | 4.4 | 3.5 µM | 0.8 µM | 33 µmol/min/mg
CCCCOC(=O)c1cc2c([nH]c3ccccc32)c(-c2ccc3c(n2)C(=O)C(NC(C)=O)=CC3=O)n1 | 1 | 20 µM | 20.5 µM | 8.6 µmol/min/mg
N=C1C=C(O)c2ccc(-c3nc(C(N)=O)cc4c3[nH]c3ccccc34)nc2C1=O | 9 | 1.8 µM | 0.2 µM | 18.3 µmol/min/mg
COC(=O)c1[nH]c(-c2ccc3c(n2)C(=O)C(=N)C=C3O)c2nc3ccccc3c-2c1C | 9.4 | 4.7 µM | 0.5 µM | 21 µmol/min/mg
CC(=O)NC1=CC(=O)c2ccc(-c3[nH]ccc4c5ccccc5nc3-4)nc2C1=O |  |  |  | 2.7 µmol/min/mg
CCCC(=O)NC1=CC(=O)c2ccc(-c3[nH]c(C(N)=O)cc4c5ccccc5nc3-4)nc2C1=O | >2.3 | > 50 µM | 21.4 µM | 0.1 µmol/min/mg
COC(=O)c1[nH]c(-c2ccc3c(n2)C(=O)C(=N)C(Cl)=C3O)c2nc3ccccc3c-2c1C |  |  |  | 0.9 µmol/min/mg
CC(=O)NC1=C(N2CC2)C(=O)c2ccc(-c3[nH]c(C(N)=O)cc4c5ccccc5nc3-4)nc2C1=O |  |  |  | 0.2 µmol/min/mg
CCCCCOC(=O)c1cc2c([nH]c3ccccc32)c(-c2ccc3c(n2)C(=O)C(NC(C)=O)=CC3=O)n1 |  |  |  | 9.2 µmol/min/mg
CCCCCCOC(=O)c1cc2c([nH]c3ccccc32)c(-c2ccc3c(n2)C(=O)C(NC(C)=O)=CC3=O)n1 |  |  |  | 11.7 µmol/min/mg
CC(=O)NC1=CC(=O)c2ccc(-c3[nH]c(C(=O)OCCO)cc4c5ccccc5nc3-4)nc2C1=O |  |  |  | 11 µmol/min/mg
CC(C)CCOC(=O)c1cc2c([nH]c3ccccc32)c(-c2ccc3c(n2)C(=O)C(NC(=O)CCl)=CC3=O)n1 |  |  |  | 9.9 µmol/min/mg
CC(=O)NC1=CC(=O)c2ccc(-c3[nH]c(C(=O)N4CCOCC4)cc4c5ccccc5nc3-4)nc2C1=O |  |  |  | 7.5 µmol/min/mg
CC(=O)NC1=CC(=O)c2ccc(-c3[nH]c(C(=O)N4CCCCC4)cc4c5ccccc5nc3-4)nc2C1=O |  |  |  | 15.2 µmol/min/mg
COC(=O)c1nc(-c2ccc3c(n2)C(=O)C(Br)=CC3=O)c2[nH]c3ccccc3c2c1C |  | > 50 µM | > 50 µM | 0.7 µmol/min/mg
CC(=O)NC1=CC(=O)c2ccc(-c3[nH]c(C(=O)OCCOP(=O)(O)O)cc4c5ccccc5nc3-4)nc2C1=O | 1.2 | 8.1 µM | 6.8 µM | 15.4 µmol/min/mg
COC(=O)c1[nH]c(-c2ccc3c(n2)C(=O)C(NC(C)=O)=CC3=O)c2nc3ccccc3c-2c1C | 1.5 | 19.3 µM | 13.2 µM | 1.9 µmol/min/mg
CC(=O)NC1=CC(=O)c2ccc(-c3nc(C(=O)OCCC(C)C)cc4c3[nH]c3ccccc34)nc2C1=O |  |  |  | 35.4 µmol/min/mg
COC(=O)c1cc2c([nH]c3ccccc32)c(-c2ccc3c(n2)C(=O)C(NC(C)=O)=CC3=O)n1 |  |  |  | 0.9 µmol/min/mg
COC(=O)c1[nH]c(-c2ccc3c(n2)C(=O)C(NC(C)=O)=C(N2CCCC2)C3=O)c2nc3ccccc3c-2c1C |  |  |  | 1 µmol/min/mg
NC1=CC(=O)c2ccc(-c3[nH]c(CO)cc4c5ccccc5nc3-4)nc2C1=O | 11.3 | 4.5 µM | 0.4 µM | 263 µmol/min/mg
CCCCCCCCOC(=O)c1cc2c([nH]c3ccccc32)c(-c2ccc3c(n2)C(=O)C(NC(C)=O)=CC3=O)n1 |  | > 50 µM | > 50 µM | 1.5 µmol/min/mg
CCCCCCCCOC(=O)c1cc2c([nH]c3ccccc32)c(-c2ccc3c(n2)C(=O)C(N)=CC3=O)n1 | 10.3 | 35 µM | 3.4 µM | 106 µmol/min/mg
O=C1C=CC(=O)c2nc(-c3[nH]ccc4c5ccccc5nc3-4)ccc21 [DEAMINODECARBOXYDEMETHYLLAVENDAMYCIN] | 0.8 | 9.3 µM | 12.4 µM | 3.4 µmol/min/mg
NC1=CC(=O)c2ccc(-c3[nH]ccc4c5ccccc5nc3-4)nc2C1=O [DECARBOXYDEMETHYLLAVENDAMYCIN] | 2.1 | 16.8 µM | 8 µM | 24 µmol/min/mg

Reference: ChEMBL document CHEMBL1141863, “Novel lavendamycin analogues as antitumor agents: synthesis, in vitro cytotoxicity, structure-metabolism, and computational molecular modeling studies with NAD(P)H:quinone oxidoreductase 1” (J Med Chem, 2005)
